Measurements reported in ChEMBL document CHEMBL2034936, “Discovery and extensive in vitro evaluations of NK-HDAC-1: a chiral histone deacetylase inhibitor as a promising lead” (J Med Chem, 2012).
The source made the active and inactive calls. The rule behind the calls is not given here.

Legend:
SF-295 = assay: cells; format: functional; details: Homo sapiens, SF-295, 72 h
NCI-H460 = assay: Growth inhibition of human NCI-H460 cells after 72 hrs by MTS assay; format: functional; details: NCI-H460, 72 h
SF-268 = assay: cells; format: functional; details: Homo sapiens, SF-268, 72 h
T47D = assay: cells; format: functional; details: Homo sapiens, 72 h
HT-29 = assay: Growth inhibition of human HT-29 cells after 72 hrs by MTS assay; format: functional; details: HT-29, 72 h
MCF7 = assay: cells; format: functional; details: Homo sapiens, MCF7, 48 h
NCI-H23 = assay: cells; format: functional; details: Homo sapiens, NCI-H23, 72 h
SR = assay: Growth inhibition of human SR cells after 72 hrs by MTS assay; format: functional
MOLT-4 = assay: Growth inhibition of human MOLT4 cells after 72 hrs by MTS assay; format: functional; details: MOLT-4, 72 h
EKVX = assay: cells; format: functional; details: Homo sapiens, 72 h
IGROV-1 = assay: cells; format: functional; details: Homo sapiens, IGROV-1, 72 h
SW-620 [1] = assay: cells; format: functional; details: Homo sapiens, SW-620, 72 h
COLO 205 [2] = assay: Growth inhibition of human COLO205 cells after 72 hrs by MTS assay; format: functional; details: COLO 205, 72 h
SF-539 = assay: cells; format: functional; details: Homo sapiens, SF-539, 72 h
KM12 = assay: cells; format: functional; details: Homo sapiens, KM12, 72 h
HL-60(TB) = assay: cells; format: functional; details: Homo sapiens, HL-60, 72 h
PC-3 [3] = assay: cells; format: functional; details: Homo sapiens, PC-3, 72 h
HCT-116 = assay: Growth inhibition of human HCT116 cells after 72 hrs by MTS assay; format: functional; details: HCT-116, 72 h
ACHN = assay: cells; format: functional; details: Homo sapiens, 72 h
LOX IMVI = assay: cells; format: functional; details: Homo sapiens, 72 h
A549 [4] = assay: cells; format: functional; details: Homo sapiens, A549, 72 h
M14 = assay: cells; format: functional; details: Homo sapiens, M14, 72 h
DU-145 = assay: cells; format: functional; details: Homo sapiens, DU-145, 72 h
HOP-92 = assay: cells; format: functional; details: Homo sapiens, HOP-92, 72 h
Malme-3M = assay: cells; format: functional; details: Homo sapiens, 72 h
SNB-75 = assay: Growth inhibition of human SNB75 cells after 72 hrs by MTS assay; format: functional; details: SNB-75, 72 h
BT-549 = assay: cells; format: functional; details: Homo sapiens, BT-549, 72 h
HCT-15 = assay: cells; format: functional; details: Homo sapiens, HCT-15, 72 h
MDA-MB-435 = assay: cells; format: functional; details: Homo sapiens, MDA-MB-435, 72 h
NCI-H226 = assay: cells; format: functional; details: Homo sapiens, NCI-H226, 72 h
cells [5] = format: functional; details: Homo sapiens, Hs-578T, 72 h
MDA-MB-231 [6] = assay: cells; format: functional; details: Homo sapiens, MDA-MB-231, 72 h
K562 [7] = assay: cells; format: functional; details: Homo sapiens, K562, 72 h
MDA-MB-468 = assay: cells; format: functional; details: Homo sapiens, MDA-MB-468, 72 h
cells [8] = format: functional; details: Homo sapiens, NCI/ADR-RES, 72 h
SK-MEL-28 = assay: cells; format: functional; details: Homo sapiens, SK-MEL-28, 72 h
NCI-H522 = assay: cells; format: functional; details: Homo sapiens, NCI-H522, 72 h
U-251 = assay: cells; format: functional; details: Homo sapiens, U-251, 72 h
TK-10 = assay: cells; format: functional; details: Homo sapiens, TK-10, 72 h
SK-MEL-2 = assay: cells; format: functional; details: Homo sapiens, SK-MEL-2, 72 h
OVCAR-5 = assay: Growth inhibition of human OVCAR5 cells after 72 hrs by MTS assay; format: functional; details: OVCAR-5, 72 h
RXF 393 = assay: cells; format: functional; details: Homo sapiens, RXF 393, 72 h
UACC-62 = assay: Growth inhibition of human UACC62 cells after 72 hrs by MTS assay; format: functional; details: UACC-62, 72 h
NCI-H322M = assay: Growth inhibition of human NCI-H322M cells after 72 hrs by MTS assay; format: functional
OVCAR-4 = assay: cells; format: functional; details: Homo sapiens, OVCAR-4, 72 h
OVCAR-3 [9] = assay: cells; format: functional; details: Homo sapiens, OVCAR-3, 72 h
OVCAR-8 = assay: cells; format: functional; details: Homo sapiens, OVCAR-8, 72 h
SK-OV-3 = assay: cells; format: functional; details: Homo sapiens, SK-OV-3, 72 h
Histone deacetylase = assay: Inhibition of HDAC in human HeLa cell nuclear extracts using Ac-Arg-Gly-Lys(Ac)-AMC substrate by fluorimetry; format: protein assay
A498 = assay: cells; format: functional; details: Homo sapiens, A498, 72 h
SK-MEL-5 = assay: cells; format: functional; details: Homo sapiens, SK-MEL-5, 72 h
786-0 = assay: cells; format: functional; details: Homo sapiens, 786-0, 72 h
SN12C = assay: cells; format: functional; details: Homo sapiens, 72 h
UACC-257 = assay: cells; format: functional; details: Homo sapiens, UACC-257, 72 h
UO-31 = assay: cells; format: functional; details: Homo sapiens, UO-31, 72 h
SNB-19 = assay: cells; format: functional; details: Homo sapiens, SNB-19, 72 h
CCRF-CEM = assay: Growth inhibition of human CCRF-CEM cells after 72 hrs by MTS assay; format: functional
K562 [10] = assay: cells; format: functional; details: Homo sapiens, K562, 72 h; remark: listed apart in the source
PC-3 [11] = assay: cells; format: functional; details: Homo sapiens, PC-3, 72 h; remark: listed apart in the source
COLO 205 [12] = assay: cells; format: functional; details: Homo sapiens, COLO 205, 72 h
OVCAR-3 [13] = assay: cells; format: functional; details: Homo sapiens, OVCAR-3, 72 h; remark: listed apart in the source
A549 [14] = assay: cells; format: functional; details: Homo sapiens, A549, 72 h; remark: listed apart in the source
SW-620 [15] = assay: cells; format: functional; details: Homo sapiens, SW-620, 72 h; remark: listed apart in the source
HepG2 = assay: cells; format: functional; details: Homo sapiens, HepG2, 72 h
MDA-MB-231 [16] = assay: cells; format: functional; details: Homo sapiens, MDA-MB-231, 72 h; remark: listed apart in the source
[17] = target: Histone deacetylase (Homo sapiens) (UniProt Q13547+O15379+Q9UBN7+Q92769+Q9UQL6+Q8WUI4+Q9BY41+Q96DB2+P56524+Q9UKV0+Q969S8); assay: Inhibition of HDAC in human MDA-MB-231 cells assessed as stimulation of histone H3 acetylation at 5 uM incubated for 24 hrs by Western blot; format: cell-based
How it was run: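 MDA-MB-231 cells in 35-mm dishes, dosed 24 h at graded concentrations, then trypsinized and PBS-washed. Lysed in RIPA (50 mM Tris-HCl pH 7.5, protease and phosphatase inhibitors) for 30 min at 4 °C, then cleared at 12,000g. Lysate, 60 μg protein by BCA, run on SDS-PAGE and PVDF. Blotted with anti-acetyl-histone H3 and HRP anti-rabbit, read by ECL.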

`CC(C)[C@H](c1nc2ccccc2o1)n1cc(/C=C/C(=O)NO)nn1` showed a GI50 (SF-295) of 0.31 µM, a GI50 (NCI-H460) of 0.39 µM and a GI50 (SF-268) of 0.63 µM. For the same molecule, the GI50 (T47D) was 0.5 µM, the GI50 (HT-29) was 0.22 µM and the GI50 (MCF7) was 0.45 µM. It also gave a GI50 (NCI-H23) of 0.35 µM, a GI50 (SR) of 0.35 µM and a GI50 (MOLT-4) of 0.3 µM. The GI50 (EKVX) was 0.68 µM, the GI50 (IGROV-1) was 0.19 µM and the GI50 (SW-620 [1]) was 0.29 µM. The GI50 (COLO 205 [2]) was 0.25 µM, the GI50 (SF-539) was 0.75 µM and the GI50 (KM12) was 0.41 µM. It also gave a GI50 (HL-60(TB)) of 0.28 µM, a GI50 (PC-3 [3]) of 0.28 µM and a GI50 (HCT-116) of 0.18 µM. It also gave a GI50 (ACHN) of 0.47 µM, a GI50 (LOX IMVI) of 0.16 µM and a GI50 (A549 [4]) of 0.3 µM. The GI50 (M14) was 0.41 µM, the GI50 (DU-145) was 0.35 µM and the GI50 (HOP-92) was 0.07 µM. It also gave a GI50 (Malme-3M) of 0.063 µM, a GI50 (SNB-75) of 0.41 µM and a GI50 (BT-549) of 0.28 µM. The GI50 (HCT-15) was 0.96 µM, the GI50 (MDA-MB-435) was 0.24 µM and the GI50 (NCI-H226) was 1.3 µM. It also gave a GI50 (cells [5]) of 1.3 µM, a GI50 (MDA-MB-231 [6]) of 0.91 µM and a GI50 (K562 [7]) of 0.28 µM. The GI50 (MDA-MB-468) was 0.25 µM, the GI50 (cells [8]) was 0.095 µM and the GI50 (SK-MEL-28) was 0.52 µM. For the same molecule, the GI50 (NCI-H522) was 0.13 µM, the GI50 (U-251) was 0.34 µM and the GI50 (TK-10) was 0.16 µM. For the same molecule, the GI50 (SK-MEL-2) was 0.35 µM, the GI50 (OVCAR-5) was 0.4 µM and the GI50 (RXF 393) was 0.35 µM. For the same molecule, the GI50 (UACC-62) was 0.4 µM, the GI50 (NCI-H322M) was 0.25 µM and the GI50 (OVCAR-4) was 2.8 µM. For the same molecule, the GI50 (OVCAR-3 [9]) was 0.47 µM, the GI50 (OVCAR-8) was 0.24 µM and the GI50 (SK-OV-3) was 0.26 µM. It also gave an IC50 (Histone deacetylase) of 0.031 µM, a GI50 (A498) of 0.26 µM and a GI50 (SK-MEL-5) of 0.25 µM. It also gave a GI50 (786-0) of 0.34 µM, a GI50 (SN12C) of 0.79 µM and a GI50 (UACC-257) of 0.23 µM. The GI50 (UO-31) was 0.23 µM, the GI50 (SNB-19) was 0.85 µM and the GI50 (CCRF-CEM) was 0.35 µM.
Work on `O=C(/C=C/c1cn(C/C=C/c2ccccc2)nn1)NO` yielded a GI50 (K562 [10]) of 0.55 µM, a GI50 (PC-3 [11]) of 1.3 µM and a GI50 (COLO 205 [12]) of 1.1 µM. For the same molecule, the GI50 (OVCAR-3 [13]) was 1.1 µM, the IC50 (Histone deacetylase) was 0.104 µM and the GI50 (A549 [14]) was 1.9 µM. For the same molecule, the GI50 (SW-620 [15]) was 0.48 µM and the GI50 (HepG2) was 3.2 µM.
Work on `CC(c1nc2ccccc2o1)n1cc(/C=C/C(=O)NO)nn1` (racemic) yielded a GI50 (MDA-MB-231 [16]) of 1.2 µM, an IC50 (Histone deacetylase) of 0.086 µM and a GI50 (A549 [14]) of 2.4 µM. For the same molecule, the GI50 (HepG2) was 2.9 µM.
Molecule `O=C(O)CCC(c1nc2ccccc2o1)n1cc(/C=C/C(=O)NO)nn1` (racemic) has a GI50 (MDA-MB-231 [16]) of over 20 µM, an IC50 (Histone deacetylase) of 0.333 µM and a GI50 (A549 [14]) of over 20 µM. The GI50 (HepG2) was over 20 µM.
With `O=C(/C=C/c1cn(Cc2nc3ccccc3s2)nn1)NO` the GI50 (K562 [10]) was 2.6 µM, the “histone H3 acetylation activity (active/not active)” value [17] was “inactive” and the GI50 (PC-3 [11]) was 2.9 µM. It also gave a GI50 (COLO 205 [12]) of 1.5 µM, a GI50 (OVCAR-3 [13]) of 3.6 µM and an IC50 (Histone deacetylase) of 0.041 µM. It also gave a GI50 (A549 [14]) of 2.1 µM, a GI50 (SW-620 [15]) of 1.5 µM and a GI50 (HepG2) of 8.8 µM.
Molecule `O=C(/C=C/c1cn(Cc2nc3ccccc3[nH]2)nn1)NO` has an IC50 (Histone deacetylase) of 0.178 µM, a GI50 (A549 [14]) of over 20 µM and a GI50 (HepG2) of over 20 µM.
`NC(=O)CCC(c1nc2ccccc2o1)n1cc(/C=C/C(=O)NO)nn1` (racemic) gave a GI50 (MDA-MB-231 [16]) of 9.5 µM, an IC50 (Histone deacetylase) of 0.049 µM and a GI50 (A549 [14]) of 21.8 µM. For the same molecule, the GI50 (HepG2) was 14 µM.
